In ChEMBL document CHEMBL1129672, “Ionophore properties of monensin derivatives studied on human erythrocytes by 23Na NMR and K+ and H+ potentiometry: relationship with antimicrobial and antimalarial activities” (J Med Chem, 1996):
Converted amounts (≈) assume the structure as drawn.

How the values were obtained:
Bacillus cereus = assay: Minimum Inhibitory concentration against Bacillus cereus ATCC 14579; type: functional
In short: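 Broth dilution in Mueller-Hinton broth pH 7.4, 24 h incubation at 27 °C. Ionophores diluted in DMSO across 18 tubes, 100 ug/mL down to 1.56 ng/mL.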

Plasmodium falciparum = assay: In vitro inhibitory activity against Plasmodium falciparum; type: functional, organism-based
In short: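 Nigerian strain kept in human erythrocytes, 7% hematocrit, RPMI 1640 + 25 mM Hepes pH 7.4 + 10% AB+ serum, 37 °C, candle jar. Drugs from DMSO stocks (final solvent ≤0.25%), 1–2% hematocrit, 0.3–0.8% parasitemia, 48 h, then [3H]hypoxanthine 12–18 h. Filter-bound counts as % of drug-free control; IC50 from log dose plot, ≥2 experiments in triplicate.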

| SMILES | MIC (Bacillus cereus) [µg/mL] | IC50 (Plasmodium falciparum) [µg/mL] |
| --- | --- | --- |
| C[C@@H]1C[C@H](C)[C@@H](C)O[C@@]1(O)COC(=O)Nc1ccc(Cl)cc1 | 0.05 (≈ 0.153 µM) | 0.00125 (≈ 0.00381 µM) |
| Cc1ccc(S(=O)(=O)OC[C@]2(O)O[C@H](C)[C@@H](C)C[C@H]2C)cc1 | 0.78 (≈ 2.37 µM) | 0.00125 (≈ 0.00381 µM) |
| C[C@@H]1C[C@H](C)[C@@H](C)O[C@@]1(O)COC(=O)c1cccs1 | 0.02 (≈ 0.0703 µM) | 0.0027 (≈ 0.00949 µM) |
| C[C@@H]1C[C@H](C)[C@@H](C)OC1O (stereo partly specified) | 0.39 (≈ 2.7 µM) | 0.0119 (≈ 0.0827 µM) |
| C[C@@H]1C[C@H](C)[C@@H](C)O[C@@]12COC(c1ccccc1)O2 (stereo partly specified) | 6.25 (≈ 23.8 µM) | 0.75 (≈ 2.86 µM) |
| C[C@@H]1C[C@H](C)[C@@H](C)O[C@@]1(O)CO | 1.56 (≈ 8.95 µM) | 0.00165 (≈ 0.00947 µM) |
| C[C@@H]1C[C@H](C)[C@@H](C)O[C@@]12COC(=O)O2 | 1.56 (≈ 7.79 µM) | 0.00075 (≈ 0.00375 µM) |
| C[C@H](C[C@H](C)[C@@H](C)O)[C@H](O)CO | > 50 | 5.25 (≈ 29.8 µM) |
